The results in this text go back to ChEMBL document CHEMBL1137740, “Design, cytotoxic and fluorescent properties of novel N-phosphorylalkyl substituted E,E-3,5-bis(arylidene)piperid-4-ones” (Eur J Med Chem, 2009).

Assay [1] has as its system A549. As to the kind of experiment: Cytotoxicity against human A549 cells at 50 uM after 72 hrs by MTT assay. Type of assay: functional. Conditions: A549, 72 h.
The subject of assay [2] is SK-OV-3. The assay is described as follows: Cytotoxicity against human Scov3 cells at 50 uM after 72 hrs by MTT assay. Conditions: SK-OV-3, 72 h. Format: functional. Background: Formazan colour is commonly taken as a measure of viable cells.
Assay [3] in a line: Cytotoxicity against human Caov3 cells at 50 uM after 72 hrs by MTT assay. Format: functional. Conditions: Caov-3, 72 h.
Assay [4] concerns PC-3. As to the kind of experiment: Cytotoxicity against human PC3 cells at 50 uM after 72 hrs by MTT assay. As to conditions: PC-3, 72 h. Format: functional.
The subject of assay [5] is A549. As to the kind of experiment: Cytotoxicity against human A549 cells after 72 hrs by MTT assay. Type of assay: functional, cell-based. Conditions: A549, 72 h. The essentials: (§1)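 Cells grown in RPMI-1640 with 10% FBS, 2 mM L-glutamine and gentamicin. Seeded at 1×10^4 cells/well and allowed to attach overnight at 37 °C, 5% CO2. Compounds dissolved in DMSO and diluted into FBS-free medium, tested at 5×10^-5, 10^-5, 10^-6 and 10^-7 M. After 72 h, MTT added for 3 h at 37 °C. Formazan dissolved in DMSO and OD read at 590 nm. Viability expressed versus untreated controls, triplicates. IC50 determined graphically; melphalan as positive control.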

Assay [6] concerns SK-OV-3. The assay is described as follows: Cytotoxicity against human Scov3 cells after 72 hrs by MTT assay. Type of assay: functional, cell-based. Conditions: SK-OV-3, 72 h. The essentials:
as §1

The test system of assay [7] is PC-3. The assay is described as follows: Cytotoxicity against human PC3 cells after 72 hrs by MTT assay. Type of assay: functional, cell-based. Conditions: PC-3, 72 h. An outline of the steps:
as §1

A short description of assay [8]: Cytotoxicity against human Caov3 cells after 72 hrs by MTT assay. As to conditions: Caov-3, 72 h. Type of assay: functional, cell-based. An outline of the steps: as §1

As usually defined, the inhibition is the drop in the measured response relative to a control, in per cent. Read a low inhibition as a response near the control. Usually IC50 stands for the point on the concentration scale where inhibition reaches its midpoint. A higher IC50 goes with weaker potency.

For `CCOP(=O)(CCN1C/C(=C\c2ccc(N(C)C)cc2)C(=O)/C(=C/c2ccc(N(C)C)cc2)C1)OCC`, the inhibition at 50 µM (with A549 [1]; in the assay with SK-OV-3 [2]; in assay [3]; with PC-3 [4]) was < 50% in each case.

On to `CCOP(=O)(CCCCN1C/C(=C\c2ccc(N(C)C)cc2)C(=O)/C(=C/c2ccc(N(C)C)cc2)C1)OCC`, for which the inhibition at 50 µM (in the assay with A549 [1]; with SK-OV-3 [2]; in assay [3]; in the assay with PC-3 [4]) was < 50% each time.

Take `CN(C)c1ccc(/C=C2\CNC/C(=C\c3ccc(N(C)C)cc3)C2=O)cc1`: the IC50 in the assay with A549 [5] is 1400 nM; in the assay with SK-OV-3 [6], 14000 nM; with PC-3 [7], 15000 nM. Besides, in assay [3], the inhibition at 50 µM is < 50%.

Turning to `CCOP(=O)(CCCN1C/C(=C\c2ccc(F)cc2)C(=O)/C(=C/c2ccc(F)cc2)C1)OCC`, the IC50 was determined as 9070 nM with A549 [5], 2800 nM in the assay on SK-OV-3 [6], 1820 nM in the assay with PC-3 [7] and 8500 nM in assay [8].

For the compound `CCOP(=O)(CN1C/C(=C\c2ccc(N(C)C)cc2)C(=O)/C(=C/c2ccc(N(C)C)cc2)C1)OCC`, the inhibition at 50 µM (with A549 [1]; with SK-OV-3 [2]; in assay [3]) was < 50% each time. Further, 30000 nM corresponded to half-maximal inhibition in the assay with PC-3 [7] (IC50).

In the case of `O=C1/C(=C/c2ccc(F)cc2)CNC/C1=C\c1ccc(F)cc1`, the IC50 turned out to be 800 nM in the assay on A549 [5], 6500 nM in the assay on SK-OV-3 [6] and 6000 nM in the assay on PC-3 [7]. Further, the inhibition at 50 µM in assay [3] is < 50%.

Take `N[C@@H](Cc1ccc(N(CCCl)CCCl)cc1)C(=O)O` [MELPHALAN]: the IC50 in the assay with A549 [5] was found to be 50000 nM; with SK-OV-3 [6], 60000 nM; with PC-3 [7], 70000 nM; in assay [8] it was 20000 nM.

As to `CCOP(=O)(CCCCN1C/C(=C\c2ccc([N+](=O)[O-])cc2)C(=O)/C(=C/c2ccc([N+](=O)[O-])cc2)C1)OCC`, the IC50 in the assay on A549 [5] is 3000 nM; in the assay with SK-OV-3 [6], 4100 nM; with PC-3 [7], 1200 nM; in assay [8] it was 1010 nM.

For `CCOP(=O)(CCN1C/C(=C\c2ccc([N+](=O)[O-])cc2)C(=O)/C(=C/c2ccc([N+](=O)[O-])cc2)C1)OCC`, the half-inhibitory concentration (IC50) in the assay on A549 [5] amounted to 1000 nM; with SK-OV-3 [6] it was 2010 nM; with PC-3 [7], 1320 nM; in assay [8] it was 5050 nM.

For `CCOP(=O)(CN1C/C(=C\c2ccc(F)cc2)C(=O)/C(=C/c2ccc(F)cc2)C1)OCC`, the IC50 in the assay on A549 [5] worked out at 8050 nM; in the assay on SK-OV-3 [6] it was 2100 nM; with PC-3 [7], 3000 nM; in assay [8], 10200 nM.

For `CCOP(=O)(CCCN1C/C(=C\c2ccc(N(C)C)cc2)C(=O)/C(=C/c2ccc(N(C)C)cc2)C1)OCC`, the inhibition at 50 µM (with A549 [1]; in the assay with SK-OV-3 [2]; in assay [3]; with PC-3 [4]) was < 50% in each case.

Regarding `CCOP(=O)(CCCN1C/C(=C\c2ccc([N+](=O)[O-])cc2)C(=O)/C(=C/c2ccc([N+](=O)[O-])cc2)C1)OCC`, the IC50 with A549 [5] is 7120 nM; with SK-OV-3 [6], 900 nM; in the assay with PC-3 [7], 710 nM; in assay [8] it was 5620 nM.

With `O=C1/C(=C/c2ccc([N+](=O)[O-])cc2)CNC/C1=C\c1ccc([N+](=O)[O-])cc1`, the half-inhibitory concentration (IC50) amounted to 400 nM in the assay with A549 [5], 2500 nM with SK-OV-3 [6], 1540 nM with PC-3 [7] and 1030 nM in assay [8].

For `CCOP(=O)(CN1C/C(=C\c2ccc([N+](=O)[O-])cc2)C(=O)/C(=C/c2ccc([N+](=O)[O-])cc2)C1)OCC`, the IC50 in the assay with A549 [5] was 1000 nM; in the assay on SK-OV-3 [6], 1520 nM; in the assay on PC-3 [7], 1400 nM; in assay [8] it was 5030 nM.

For the compound `CCOP(=O)(CCN1C/C(=C\c2ccc(F)cc2)C(=O)/C(=C/c2ccc(F)cc2)C1)OCC`, the 50% inhibitory concentration (IC50) in the assay on A549 [5] was 1020 nM; in the assay on SK-OV-3 [6], 1640 nM; with PC-3 [7] it was 4010 nM; in assay [8] it was 10000 nM.
